According to ChEMBL document CHEMBL3045952, “Design, synthesis, and fungicidal activity of novel analogues of pyrrolnitrin” (J Agric Food Chem, 2009):
Converted amounts (≈) assume the structure as drawn.

Assays:
[1] = test system: Botryosphaeria berengeriana; assay: Fungicidal activity against Botryosphaeria berengeriana assessed as mycelium growth inhibition at 50 ug/mL by mycelium growth rate method; type: functional; conditions: read-out: GI
In short: (§1)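 In vitro mycelium growth rate method, with fenpiclonil as control. Compounds were tested at 50, 20 and 10 μg mL-1. Mycelial diameters were measured once the mycelia had grown completely. Inhibition (%) = (D1 − D2)/D1 × 100, where D1 is the mean mycelial diameter in the blank and D2 is the mean diameter with compound.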

[2] = test system: Mycosphaerella arachidis; assay: Fungicidal activity against Mycosphaerella arachidis assessed as mycelium growth inhibition at 50 ug/mL by mycelium growth rate method; type: functional; conditions: read-out: GI; in short: as §1
[3] = test system: Fusarium oxysporum; assay: Fungicidal activity against Fusarium oxysporum assessed as mycelium growth inhibition at 50 ug/mL by mycelium growth rate method; type: functional; conditions: read-out: GI; in short: as §1
[4] = test system: Fusarium oxysporum; assay: Fungicidal activity against Fusarium oxysporum assessed as mycelium growth inhibition by mycelium growth rate method; type: functional, organism-based
In short: (§2)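 EC50 was calculated by the […] from in vitro growth-rate inhibition ratios. Inhibition (%) = (D1 − D2)/D1 × 100, taken from mean mycelial diameters of the blank (D1) and the treated plates (D2) once mycelia had grown completely. Fenpiclonil served as control.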

[5] = test system: Alternaria solani; assay: Fungicidal activity against Alternaria solani assessed as mycelium growth inhibition at 50 ug/mL by mycelium growth rate method; type: functional; conditions: read-out: GI; in short: as §1
[6] = test system: Fusarium graminearum; assay: Fungicidal activity against Fusarium graminearum assessed as mycelium growth inhibition by mycelium growth rate method; type: functional, organism-based; in short: as §2
[7] = test system: Alternaria solani; assay: Fungicidal activity against Alternaria solani assessed as mycelium growth inhibition by mycelium growth rate method; type: functional, organism-based; in short: as §2
[8] = test system: Mycosphaerella arachidis; assay: Fungicidal activity against Mycosphaerella arachidis assessed as mycelium growth inhibition by mycelium growth rate method; type: functional, organism-based; in short: as §2
[9] = test system: Botryosphaeria berengeriana; assay: Fungicidal activity against Botryosphaeria berengeriana assessed as mycelium growth inhibition by mycelium growth rate method; type: functional, organism-based; in short: as §2
[10] = test system: Fusarium graminearum; assay: Fungicidal activity against Fusarium graminearum assessed as mycelium growth inhibition at 50 ug/mL by mycelium growth rate method; type: functional; conditions: read-out: GI; in short: as §1

Compound	inhibition of growth at 50 µg/mL [1] [%]	inhibition of growth at 50 µg/mL [2] [%]	inhibition of growth at 50 µg/mL [3] [%]	EC50 [4] [µg/mL]	inhibition of growth at 50 µg/mL [5] [%]	EC50 [6] [µg/mL]	EC50 [7] [µg/mL]	EC50 [8] [µg/mL]	EC50 [9] [µg/mL]	inhibition of growth at 50 µg/mL [10] [%]
O=[N+]([O-])c1cc([N+](=O)[O-])c(-c2ccsc2)cc1F	100	100	100	4.42 (≈ 16.5 µM)	68	27.5 (≈ 103 µM)	25.2 (≈ 94 µM)	7.16 (≈ 26.7 µM)	4.41 (≈ 16.4 µM)	100
O=[N+]([O-])c1c(Cl)c(Cl)cc(Cl)c1-c1ccsc1	90	50	36	> 50	49	> 50	> 50	> 50	36.7 (≈ 119 µM)	47
